# Results taken from ChEMBL document CHEMBL2311525, “Design, synthesis, and pharmacological properties of new heteroarylpyridine/heteroarylpyrimidine derivatives as CB(2) cannabinoid receptor partial agonists” (J Med Chem, 2013).
# Experiments:
# Cannabinoid receptor 2 [1] = target: T1, Cannabinoid receptor 2 (Homo sapiens, UniProt P34972); test: Agonist activity at human CB2 receptor expressed in CHO cells assessed as forskolin-stimulated [3H]cyclic-AMP accumulation by scintillation counting analysis relative to WIN 55,212-2; assay type: functional, cell-based
# In short: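 CHO cells stably expressing human CB2, 1 × 10^6 cells/assay, in buffered saline (10 mM MgCl2, 5 mM glucose, 5 mM HEPES, pH 7.4, 37 °C) with 0.5 mM Ro 20-1724. Preincubated 10 min at 37 °C, then tested with 1 μM forskolin. Stopped with cold 6% TCA and ether-extracted. cAMP read by [3H]cAMP competition binding to beef adrenal binding protein with charcoal separation.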
# Cannabinoid receptor 2 [2] = target: T1, Cannabinoid receptor 2; test: Agonist activity at human CB2 receptor expressed in CHO cells assessed as forskolin-stimulated [3H]cyclic-AMP accumulation by scintillation counting analysis; assay type: functional, cell-based
# Homo sapiens = species: Homo sapiens; test: Selectivity index, ratio of Ki for human recombinant CB1 receptor to Ki for human recombinant CB2 receptor
# Cannabinoid receptor 2 [3] = target: T1, Cannabinoid receptor 2; test: Displacement of [3H]CP-55,940 from human recombinant CB2 receptor expressed in CHO cell membranes after 60 mins by scintillation counting analysis
# Cannabinoid receptor 2 [4] = target: T2, Cannabinoid receptor 2 (Rattus norvegicus, UniProt Q9QZN9); test: Displacement of [3H]CP-55,940 from Sprague-Dawley rat spleen CB2 receptor by scintillation counting analysis
# T2 sequence (Q9QZN9 whole entry): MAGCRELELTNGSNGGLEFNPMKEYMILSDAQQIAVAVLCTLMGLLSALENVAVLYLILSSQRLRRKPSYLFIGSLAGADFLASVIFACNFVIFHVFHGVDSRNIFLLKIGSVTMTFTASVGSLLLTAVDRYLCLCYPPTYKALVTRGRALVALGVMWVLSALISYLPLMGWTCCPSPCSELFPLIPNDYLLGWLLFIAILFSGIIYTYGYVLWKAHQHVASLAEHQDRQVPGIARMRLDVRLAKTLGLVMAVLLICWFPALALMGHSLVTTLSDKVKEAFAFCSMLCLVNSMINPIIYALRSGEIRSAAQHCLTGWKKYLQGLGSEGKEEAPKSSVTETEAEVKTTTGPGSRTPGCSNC
# In short: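 Male Sprague-Dawley rat spleen membranes, prepared by spinning at 2000g and then 40000g, in 50 mM Tris-HCl with 1 mM EDTA, 3 mM MgCl2 and 0.5% fatty-acid-free BSA, pH 7.4. Filtered on GF/C.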
# Cannabinoid receptor 1 [5] = target: T3, Cannabinoid receptor 1 (Homo sapiens, UniProt P21554); test: Displacement of [3H]CP-55,940 from human recombinant CB1 receptor expressed in CHO cell membranes after 90 mins by scintillation counting analysis
# Cannabinoid receptor 1 [6] = target: Cannabinoid receptor 1 (Rattus norvegicus, UniProt P20272); test: Displacement of [3H]CP-55,940 from Sprague-Dawley rat brain CB1 receptor by scintillation counting analysis
# In short: (§1)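 Male Sprague-Dawley rat brain membranes, prepared by spinning at 2000g and then 40000g, in 50 mM Tris-HCl with 1 mM EDTA, 3 mM MgCl2 and 0.5% fatty-acid-free BSA, pH 7.4. Incubated with 1.0 nM [3H]CP-55,940, 40 μg protein/100 μL and test compound at 1 nM–10 μM. Filtered on GF/C. Ki by Cheng–Prusoff, n = 4.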
# Cannabinoid receptor 1 [7] = target: T3, Cannabinoid receptor 1; test: Displacement of [3H]CP-55,940 from human recombinant CB1 receptor expressed in CHO cell membranes at 1 to 10000 nM after 90 mins by scintillation counting analysis
# In short: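 Membranes from CHO cells expressing hCB1, spun at 100000g, in 50 mM Tris-HCl with 0.5% BSA, 5 mM MgCl2 and 2.5 mM EDTA, pH 7.4. Incubated with 0.5 nM [3H]CP-55,940 and compound at 1 nM–10 μM for 90 min at 30 °C. Filtered on GF/C and counted. Ki by Cheng–Prusoff, n = 4.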
# [8] = target: Cannabinoid receptor 1 (Rattus norvegicus) (UniProt P20272); test: Displacement of [3H]CP-55,940 from Sprague-Dawley rat brain CB1 receptor at 1 to 10000 nM by scintillation counting analysis; in short: as §1
# Cannabinoid receptor 1 (Rattus norvegicus), sequence (P20272 whole entry): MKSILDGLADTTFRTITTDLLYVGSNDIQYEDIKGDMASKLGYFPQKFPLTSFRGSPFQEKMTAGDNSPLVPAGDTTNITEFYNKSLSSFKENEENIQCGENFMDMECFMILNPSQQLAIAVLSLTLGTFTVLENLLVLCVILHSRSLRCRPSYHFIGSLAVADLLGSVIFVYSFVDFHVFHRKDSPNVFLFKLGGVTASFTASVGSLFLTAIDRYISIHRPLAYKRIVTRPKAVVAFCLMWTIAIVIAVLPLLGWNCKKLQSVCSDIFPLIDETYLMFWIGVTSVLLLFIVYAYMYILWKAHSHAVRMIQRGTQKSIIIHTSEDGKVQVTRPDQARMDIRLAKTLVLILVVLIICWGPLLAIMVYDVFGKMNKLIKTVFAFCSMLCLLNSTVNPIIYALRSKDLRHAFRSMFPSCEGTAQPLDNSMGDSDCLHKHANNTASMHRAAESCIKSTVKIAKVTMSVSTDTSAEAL
# Cannabinoid receptor 1 (Rattus norvegicus, UniProt P20272), sequence (P20272 whole entry): as above
# T1 sequence (P34972 whole entry): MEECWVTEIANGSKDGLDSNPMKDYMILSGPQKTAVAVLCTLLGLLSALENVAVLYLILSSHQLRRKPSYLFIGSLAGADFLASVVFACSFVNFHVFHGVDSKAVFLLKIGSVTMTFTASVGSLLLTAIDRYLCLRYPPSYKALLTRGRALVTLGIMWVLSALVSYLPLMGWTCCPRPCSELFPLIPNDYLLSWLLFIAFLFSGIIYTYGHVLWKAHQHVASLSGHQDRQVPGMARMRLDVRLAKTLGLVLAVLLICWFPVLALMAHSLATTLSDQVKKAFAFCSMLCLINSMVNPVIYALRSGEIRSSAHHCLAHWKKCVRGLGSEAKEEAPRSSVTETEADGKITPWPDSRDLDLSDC
# T3 sequence (P21554 whole entry): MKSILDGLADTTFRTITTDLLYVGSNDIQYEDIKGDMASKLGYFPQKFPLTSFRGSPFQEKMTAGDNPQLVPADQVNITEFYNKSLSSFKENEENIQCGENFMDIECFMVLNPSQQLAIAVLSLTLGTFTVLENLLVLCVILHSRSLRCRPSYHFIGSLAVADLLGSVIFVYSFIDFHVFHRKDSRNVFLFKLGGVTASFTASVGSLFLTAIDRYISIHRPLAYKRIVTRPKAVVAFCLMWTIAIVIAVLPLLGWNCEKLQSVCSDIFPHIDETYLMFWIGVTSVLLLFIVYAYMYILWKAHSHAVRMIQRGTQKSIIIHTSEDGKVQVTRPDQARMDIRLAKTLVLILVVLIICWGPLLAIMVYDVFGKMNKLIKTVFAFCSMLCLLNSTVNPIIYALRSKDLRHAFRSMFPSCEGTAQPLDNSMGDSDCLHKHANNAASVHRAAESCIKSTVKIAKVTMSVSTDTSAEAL
SMILES,Emax (Cannabinoid receptor 2 [1]),EC50 (Cannabinoid receptor 2 [2]),Ratio Ki (Homo sapiens),Ki (Cannabinoid receptor 2 [3]),Ki (Cannabinoid receptor 2 [4]),Ki (Cannabinoid receptor 1 [5]),Ki (Cannabinoid receptor 1 [6]),inhibition (Cannabinoid receptor 1 [7]),inhibition [8]
Cc1nn(C)c2c1c(=O)c(C(=O)NC1CCCCC1)cn2Cc1ccccc1,36%,3.82 µM,4.4,0.956 µM,1.1 µM,4.25 µM,4.56 µM,–,–
CCCCCn1cc(C(=O)NC2CCCCCC2)c(=O)c2c(-c3ccc(Cl)cc3)nn(C)c21,–,–,> 3.5,2.83 µM,4.05 µM,> 10 µM,> 10 µM,17%,12%
CCCCCn1cc(C(=O)N[C@H]2CC[C@@H](C)CC2)c(=O)c2c(C)nn(C)c21,16%,0.052 µM,68,0.0106 µM,0.0118 µM,0.723 µM,0.75 µM,–,–
CCCCCn1cc(C(=O)NC23CC4CC(CC(C4)C2)C3)c(=O)c2c(C)noc21,97%,0.083 µM,69.9,0.021 µM,0.026 µM,1.47 µM,1.49 µM,–,–
CCCCCn1cc(C(=O)NCC2CCCCC2)c(=O)c2c(C)nn(C)c21,41%,1.56 µM,3,0.372 µM,0.508 µM,1.12 µM,1.04 µM,–,–
CCCCn1cc(C(=O)NC2CCCCC2)c(=O)c2c(C)nn(C)c21,38%,1.89 µM,9.1,0.138 µM,0.145 µM,1.26 µM,1.53 µM,–,–
CCCCCn1cc(C(=O)NC23CC4CC(C)(CC(C)(C4)C2)C3)c(=O)c2c(C)nn(C)c21,71%,0.045 µM,107,0.00983 µM,0.0167 µM,1.05 µM,3.26 µM,–,–
CCCCCn1cc(C(=O)NC23CC4CC(CC(C4)C2)C3)c(=O)c2c(C)c(C)sc21,-178%,0.034 µM,15.9,0.00327 µM,0.00426 µM,0.043 µM,0.052 µM,–,–
CCCCCn1cc(C(=O)NC2CCCCC2)c(=O)c2c(-c3ccc(Cl)cc3)nn(C)c21,–,–,> 2.8,3.62 µM,5.02 µM,> 10 µM,> 10 µM,22%,15%
CCCCCn1cc(C(=O)NC2CCCCCC2)c(=O)c2c(C)csc21,-95%,0.065 µM,7.5,0.00695 µM,0.00823 µM,0.052 µM,0.067 µM,–,–
CCCn1cc(C(=O)NC2CCCCC2)c(=O)c2c(C)nn(C)c21,–,–,1.8,0.412 µM,0.593 µM,0.758 µM,0.832 µM,–,–
CCCCCn1cc(C(=O)Nc2ccccc2)c(=O)c2c(C)nn(C)c21,38%,2.16 µM,1.7,0.524 µM,0.74 µM,0.865 µM,1.02 µM,–,–
CCCCCn1cc(C(=O)NC2CCCCC2)c(=O)c2c(C)nn(C)c21,52%,0.323 µM,5.9,0.085 µM,0.1 µM,0.5 µM,1.42 µM,–,–
CCCCCn1cc(C(=O)N[C@H]2CC[C@H](C)CC2)c(=O)c2c(C)nn(C)c21,14%,0.058 µM,401,0.0114 µM,0.0133 µM,4.57 µM,4.8 µM,–,–
CCCCCn1cc(C(=O)NC23CC4CC(CC(C4)C2)C3)c(=O)c2cnn(C)c21,67%,0.041 µM,432,0.0116 µM,0.0133 µM,4.75 µM,5.34 µM,–,–
CCCCCn1cc(C(=O)NC23CC4CC(CC(C4)C2)C3)c(=O)c2c(C(C)(C)C)nn(C)c21,43%,1.76 µM,10,0.363 µM,0.417 µM,3.75 µM,3.43 µM,–,–
